# ChEMBL document CHEMBL5506039, “Discovery and Optimization of Tambjamines as a Novel Class of Antileishmanial Agents” (J Med Chem, 2024)
# Assays:
# Leishmania mexicana [1] = experiment: Antileishmanial activity against Leishmania mexicana MNYC/BZ/62/M379 amastigotes expressing red-shifted firefly luciferase from integrated ribosomal (28S) RNA locus infected in mouse J774.A1 cells assessed as reduction in parasite survival measured after 96 hrs by luminescence based analysis; assay type: functional, organism-based; settings: MNYC/BZ/62/M379, J774.A1, 96 h
# Method in brief: (§1)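 J774A.1 macrophages infected with stationary-phase luciferase-expressing promastigotes at 10:1 parasites:macrophage, overnight at 37 °C, 5% CO₂. Non-internalized parasites washed off and 1 × 10⁴ cells/well replated in MEM/10% HI-FBS. Compounds in DMSO added as serial 3-fold dilutions (typically 10 μM–1 nM) for 96 h. Luciferase luminescence read; EC50 from log-transformed sigmoidal variable-slope fit. Mean ± SD of ≥2 independent experiments.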
# Leishmania donovani = experiment: Antileishmanial activity against Leishmania donovani amastigotes expressing red-shifted firefly luciferase from integrated ribosomal (28S) RNA locus infected in mouse J774.A1 cells assessed as reduction in parasite growth measured after 96 hrs by luminescence based analysis; assay type: functional, organism-based; settings: J774.A1, 96 h; method in brief: as §1
# [2] = Therapeutic index, ratio of EC50 for mouse J774.A1 cells to EC50 for antileishmanial activity against Leishmania mexicana MNYC/BZ/62/M379 amastigotes expressing red-shifted firefly luciferase from integrated ribosomal (28S) RNA locus infected in mouse J774.A1 cells; assay type: toxicity, cell-based; settings: read-out: TI
# [3] = Cytotoxicity against mouse J774.A1 cells assessed as cell survival at 0.1 uM measured after 96 hrs by SYBR Green II dye based analysis relative to control; assay type: toxicity; settings: read-out: Survival
# Method in brief: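 Uninfected J774A.1 mouse macrophages were plated at 1 × 10⁴ cells/well in DMEM with 10% heat-inactivated FBS and left 3 h at 37 °C to reattach. Compounds were added from DMSO, and analogues were screened at 0.1 μM. After 96 h at 37 °C in 5% CO₂, medium was removed. SYBR Green II (1:1000 in 1% Triton/PBS) was added for 1 h in the dark at room temperature, and fluorescence was read at Ex 485/Em 535 as a DNA-content measure of viability.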
# Leishmania mexicana [4] = experiment: Antileishmanial activity against Leishmania mexicana MNYC/BZ/62/M379 amastigotes expressing red-shifted firefly luciferase from integrated ribosomal (28S) RNA locus infected in mouse J774.A1 cells assessed as parasite survival at 0.1 uM measured after 96 hrs by luminescence based analysis relative to control; assay type: functional; settings: MNYC/BZ/62/M379, J774.A1
# [5] = Cytotoxicity against mouse J774.A1 cells assessed as reduction in cell survival measured after 96 hrs by SYBR Green II dye based analysis; assay type: toxicity
# Method in brief: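 Uninfected J774A.1 macrophages, 1 × 10⁴ cells/well in DMEM/10% HI-FBS, reattached 3 h, then exposed to compounds for 96 h. DNA content read after lysis with SYBR Green II (1:1000 in 1% Triton/PBS), 1 h dark at room temperature, fluorescence Ex 485/Em 535.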
# HepG2 = experiment: Cytotoxicity against human HepG2 cells assessed as inhibition of cell growth incubated for 48 hrs by MTT assay; assay type: toxicity, cell-based
# Method in brief: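 HepG2 cells, 2.5 × 10⁴/well in supplemented complete MEM, settled overnight at 37 °C, 5% CO₂. Compounds given as 11 duplicate 1.6-fold dilutions, 10 to 0.15 μg/mL, for 48 h. MTT added for 1 h in the dark at room temperature, formazan dissolved in acidified isopropanol, absorbance read. Triplicate runs; IC50 by sigmoidal variable-slope regression.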
# [6] = Metabolic stability in pre-warmed pooled human liver microsomes assessed as half life at 1 uM measured upto 60 mins by LC-MS analysis; assay type: ADME, Microsome
# Method in brief: (§2)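 Compound at 1 μM final with 0.5 mg/mL pooled human or mouse liver microsomes, 1.3 mM NADP and 3.3 mM MgCl₂ in 100 mM potassium phosphate, pH 7.4. Reaction started with 1 U/mL G6PD at 37 °C with shaking.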
# [7] = Therapeutic index, ratio of IC50 for human HepG2 cells to EC50 for antileishmanial activity against Leishmania donovani amastigotes expressing red-shifted firefly luciferase from integrated ribosomal (28S) RNA locus infected in mouse J774.A1 cells; assay type: toxicity, cell-based; settings: read-out: TI
# Method in brief: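 TI computed as HepG2 IC50 divided by L. donovani EC50. HepG2: MTT assay with 48 h exposure to 10–0.15 μg/mL (1.6-fold dilutions), triplicates, sigmoidal variable-slope fit. Amastigotes: J774A.1 macrophages infected with RS-luciferase promastigotes at 10:1, washed after 24 h, then 96 h compound exposure (3-fold dilutions, 10 μM–1 nM) in MEM/10% HI-FBS at 37 °C, 5% CO₂; luciferase readout.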
# [8] = Metabolic stability in pre-warmed pooled mouse liver microsomes assessed as half life at 1 uM measured upto 60 mins by LC-MS analysis; assay type: ADME, Microsome; method in brief: as §2
SMILES,EC50 (Leishmania mexicana [1]) [nM],EC50 (Leishmania donovani) [nM],selectivity ratio [2],"viability at 96 h, 0.1 µM [3] [%]",survival at 0.1 µM (Leishmania mexicana [4]) [%],EC50 at 96 h [5] [nM],IC50 (HepG2) [nM],half-life at 1 µM [6] [min],selectivity ratio [7],half-life at 1 µM [8] [min]
COC1=CC(c2ccc[nH]2)=N/C1=C\Nc1ccccc1,73,226,14,72.8,14.3,1040,,,,
CCCCCCN/C=C1\N=C(c2ccc[nH]2)C=C1OC.Cl,52.5,118,> 19,127,11.1,> 1000,26700,17.1,226,
COC1=CC(c2ccc[nH]2)=N/C1=C\N[C@H]1CC[C@H](C)CC1.Cl,40,122,17,66.6,12.4,696,3420,17.3,28,
CCc1c(C)[nH]c(C2=N/C(=C\NC34CC5CC(CC(C5)C3)C4)C(C)=C2C)c1C.Cl,54,81.2,12,63.5,10.7,675,21300,> 60,263,29
C(/NC1CCCCCC1)=C1/N=C(c2ccc[nH]2)C2=C1CCCC2.Cl,74,101,3.4,80,24.7,252,6200,> 60,61,
CCC1=C/C(=C\NC23CC4CC(CC(C4)C2)C3)N=C1c1ccc[nH]1,37.5,90.5,24,50,11.3,884,,,168,
COC1=CC(c2ccc[nH]2)=N/C1=C\Nc1ccc(Oc2ccc(OC)cc2)cc1,66,,> 15,50.2,8.65,> 1000,,> 60,,30.1
Cl.Clc1ccc(OC2=CC(c3ccc[nH]3)=N/C2=C\NC23CC4CC(CC(C4)C2)C3)cc1,38.3,181,15,67.1,7.16,567,14500,> 60,80,> 60
COC1=CC(c2ccc[nH]2)=N/C1=C\Nc1ccc(C)cc1.Cl,41,,4.2,50.8,5.49,171,,30,,28.9
CC1=C/C(=C\NC23CC4CC(CC(C4)C2)C3)N=C1c1ccc[nH]1.Cl,48,100,24,86.9,15.4,1130,,> 60,300,
COC1=CC(c2ccc[nH]2)=N/C1=C\N[C@H]1CC[C@H](C(F)(F)F)CC1.Cl,46.7,198,24,74.4,9.48,1100,5120,13,26,
COC1=CC(c2ccc[nH]2)=N/C1=C\N[C@H]1CC[C@H](NC(=O)OC(C)(C)C)CC1,87.7,,34,51.1,28.3,2990,,8.45,,9.71
Cl.FC(F)(F)Oc1ccc(OC2=CC(c3ccc[nH]3)=N/C2=C\NC23CC4CC(CC(C4)C2)C3)cc1,41,,8.6,80.7,35.7,353,,> 60,,> 60
COC1=CC(c2ccc(Cc3ccc(OC)cc3)[nH]2)=N/C1=C\NC12CC3CC(CC(C3)C1)C2.Cl,11.3,,> 88,59.6,-0.05,> 1000,,> 60,,> 60
CCc1c[nH]c(C2=N/C(=C\NC3CCCCCC3)C(C)=C2C)c1.Cl,117,,11,63.3,23.8,1330,,> 60,,11
COC1=CC(c2ccc[nH]2)=N/C1=C\Nc1cccc(OC(F)(F)F)c1.Cl,54,,14,83.7,11.4,760,,> 60,,15.8
COC1=CC(c2ccc(-c3ccc(OC)cc3)[nH]2)=N/C1=C\NC1CCCCCC1.Cl,18.8,,24,77.3,-0.02,450,,> 60,,> 60
COC1=CC(c2ccc[nH]2)=N/C1=C\NCC1CCCCCC1.Cl,48.5,88,> 21,72.2,5.3,> 1000,6060,18.6,69,
